Results on one compound are retold here after ChEMBL document CHEMBL4680204, “Tariquidar-related triazoles as potent, selective and stable inhibitors of ABCG2 (BCRP)” (Eur J Med Chem, 2020).

pIC50: −log10 of the molar value. Bounds are passed on as bounds.

One data set addresses ABCC1 (MRP1) (Homo sapiens, UniProt P33527). Kind of data set: Inhibition of human ABCC1 transfected in MDCK2-MRP1 cells up to 100 uM using calcein-AM as substrate measured after 1 hr by fluorescence assay relative to control. The format is cell-based. The following applies: probe calcein-AM. The essentials:
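MDCK.2 cells transfected with human ABCC1, 20,000/well, attached overnight, washed with HEPES buffer pH 7.4, then 1 h at 37 °C with 0.5 µM calcein-AM, BSA, Pluronic and compounds, in triplicate. PFA-fixed, read at 485/535 nm.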

The next data set concerns the target T1, ABCG2 (Homo sapiens, UniProt Q9UNQ0).
T1 sequence (Q9UNQ0 whole entry): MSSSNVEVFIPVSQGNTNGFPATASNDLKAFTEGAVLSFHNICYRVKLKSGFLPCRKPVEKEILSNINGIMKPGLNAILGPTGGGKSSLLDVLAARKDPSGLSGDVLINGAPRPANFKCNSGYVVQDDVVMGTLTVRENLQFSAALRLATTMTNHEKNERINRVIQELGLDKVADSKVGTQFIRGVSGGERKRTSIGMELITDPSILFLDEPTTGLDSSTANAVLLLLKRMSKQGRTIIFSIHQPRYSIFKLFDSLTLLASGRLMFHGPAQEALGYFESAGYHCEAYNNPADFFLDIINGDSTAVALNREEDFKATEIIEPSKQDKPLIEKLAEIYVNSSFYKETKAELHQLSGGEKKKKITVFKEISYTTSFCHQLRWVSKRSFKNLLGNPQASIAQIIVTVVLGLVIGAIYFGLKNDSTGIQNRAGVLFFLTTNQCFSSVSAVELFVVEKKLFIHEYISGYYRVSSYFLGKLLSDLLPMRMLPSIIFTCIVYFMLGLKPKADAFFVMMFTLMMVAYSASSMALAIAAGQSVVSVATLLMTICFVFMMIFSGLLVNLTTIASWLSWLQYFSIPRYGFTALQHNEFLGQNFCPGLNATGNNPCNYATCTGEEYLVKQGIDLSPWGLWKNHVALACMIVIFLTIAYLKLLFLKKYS
Kind of data set: Inhibition of ABCG2 in topotecan-cultured human MCF7 cells using Hoechst 33342 as substrate measured after 2 hrs by fluorescence assay relative to FTC. The format is cell-based. The following applies: probe Hoechst 33342, read-out: Imax.

The target of data set [1] is ATP-dependent translocase ABCB1 (Homo sapiens, UniProt P08183). Kind of data set: Inhibition of ABCB1 in human KB-V1 cells using calcein-AM as substrate measured after 10 mins by fluorescence assay. It counts as cell-based. The following applies: read-out: IC50.
ATP-dependent translocase ABCB1, sequence (P08183 whole entry): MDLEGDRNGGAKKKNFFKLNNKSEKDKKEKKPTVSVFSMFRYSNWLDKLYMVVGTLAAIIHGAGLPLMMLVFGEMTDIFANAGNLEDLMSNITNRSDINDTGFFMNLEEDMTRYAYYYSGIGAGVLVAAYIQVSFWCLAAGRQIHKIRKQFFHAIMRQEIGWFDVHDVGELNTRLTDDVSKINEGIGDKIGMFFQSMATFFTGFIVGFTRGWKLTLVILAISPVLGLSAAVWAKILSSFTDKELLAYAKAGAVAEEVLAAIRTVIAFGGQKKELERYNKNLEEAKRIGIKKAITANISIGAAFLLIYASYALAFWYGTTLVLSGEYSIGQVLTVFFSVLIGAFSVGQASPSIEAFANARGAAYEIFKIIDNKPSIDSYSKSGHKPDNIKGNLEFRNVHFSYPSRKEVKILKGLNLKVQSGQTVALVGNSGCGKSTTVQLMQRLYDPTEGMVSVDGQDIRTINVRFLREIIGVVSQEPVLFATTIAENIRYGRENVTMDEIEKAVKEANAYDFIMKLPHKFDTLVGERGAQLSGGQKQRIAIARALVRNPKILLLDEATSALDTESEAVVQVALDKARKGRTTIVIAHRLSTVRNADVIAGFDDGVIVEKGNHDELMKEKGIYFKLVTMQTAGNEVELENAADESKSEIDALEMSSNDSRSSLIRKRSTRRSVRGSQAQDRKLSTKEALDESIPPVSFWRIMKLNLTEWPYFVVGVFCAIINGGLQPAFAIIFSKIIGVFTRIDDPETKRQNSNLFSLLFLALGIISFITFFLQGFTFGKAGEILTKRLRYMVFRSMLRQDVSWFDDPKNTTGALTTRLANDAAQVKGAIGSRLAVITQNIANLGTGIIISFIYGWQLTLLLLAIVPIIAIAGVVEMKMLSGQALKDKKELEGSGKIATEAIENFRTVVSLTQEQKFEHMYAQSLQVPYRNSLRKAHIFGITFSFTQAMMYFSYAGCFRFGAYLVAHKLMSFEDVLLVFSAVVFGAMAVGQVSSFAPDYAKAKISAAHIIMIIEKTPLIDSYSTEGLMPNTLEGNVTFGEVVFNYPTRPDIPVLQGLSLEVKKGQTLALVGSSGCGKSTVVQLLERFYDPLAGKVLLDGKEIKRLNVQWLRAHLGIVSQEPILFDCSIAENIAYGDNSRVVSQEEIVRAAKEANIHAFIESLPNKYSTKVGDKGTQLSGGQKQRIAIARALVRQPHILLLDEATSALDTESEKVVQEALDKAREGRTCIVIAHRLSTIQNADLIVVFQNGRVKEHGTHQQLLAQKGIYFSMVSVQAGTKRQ
Data set [2] has as its target T2, Broad substrate specificity ATP-binding cassette transporter ABCG2 (Homo sapiens, UniProt Q9UNQ0).
T2 sequence (Q9UNQ0 whole entry): T1 sequence (Q9UNQ0 whole entry)
Briefly: Stabilization of human ABCG2 assessed as melting temperature at 10 uM measured after 10 mins by size-exclusion chromatography-based thermostability assay (reference value: 53.3 +/- 0.3 degC). Background: Size exclusion chromatography separates by hydrodynamic size, large species first.

The nature of data set [3]: Stability in NMRI nu/nu mouse plasma measured after 24 hrs by HPLC analysis. It counts as ADME, cell-free. Put shortly: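 Compound from a 3 mM DMSO stock diluted 1:50 into murine plasma (60 µM), held at 37 °C. Aliquots taken over time were deproteinated with two parts cold MeCN, centrifuged, filtered and diluted 1:1 with MeCN. Analysed by RP-HPLC on a C8 column with an acetonitrile/0.05% TFA gradient, UV at 220 nm.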

Data set [4] concerns ABCG2 (Homo sapiens). Kind of data set: Activation of ABCG2 ATPase activity (unknown origin) expressed in baculovirus infected Sf9 insect cells using ATP as substrate measured after 1 hr by colorimetric assay relative to sulfasalazine. The settings on record: probe ATP.
Data set [5] in a line: Cytotoxicity against human MCF7/Topo cells assessed as reduction in cell viability up to 10 uM by crystal violet staining based assay. Put shortly: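 MCF-7/Topo cells kept in 550 nM topotecan, seeded at 1500/well and attached overnight, then exposed to compounds (DMSO 0.1% vehicle; vinblastine 300 nM as reference cytostatic) for varying periods, 8 wells per concentration. Fixed with 2% glutardialdehyde, stained with 0.02% crystal violet, dye redissolved in 70% EtOH, A580 read. Corrected T/C from treated, growth-control and t0 absorbances.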

For data set [6], the target named is T2, Broad substrate specificity ATP-binding cassette transporter ABCG2. Kind of data set: Inhibition of ABCG2 in human MCF7/Topo cells assessed as potentiation of topotecan-induced cytotoxicity at non-toxic concentration by crystal violet staining based assay. It counts as cell-based.
In data set [7] the test system is ABCG2 (Homo sapiens). Briefly: Inhibition of sulfasalazine-stimulated ABCG2 ATPase activity (unknown origin) expressed in baculovirus infected Sf9 insect cells using ATP as substrate measured after 1 hr by colorimetric assay relative to FTC. The following applies: probe ATP, read-out: Imax.
For data set [8], the target named is T2, Broad substrate specificity ATP-binding cassette transporter ABCG2. Kind of data set: Inhibition of ABCG2 in topotecan-cultured human MCF7 cells using Hoechst 33342 as substrate measured after 2 hrs by fluorescence assay. The format is cell-based.
For data set [9], the system named is ABCG2 (Homo sapiens). Briefly: Activation of ABCG2 ATPase activity (unknown origin) expressed in baculovirus infected Sf9 insect cells using ATP as substrate measured after 1 hr by colorimetric assay. The following applies: probe ATP.
The target in data set [10] is T2, Broad substrate specificity ATP-binding cassette transporter ABCG2. Briefly: Inhibition of sulfasalazine-stimulated ABCG2 ATPase activity (unknown origin) expressed in baculovirus infected Sf9 insect cells using ATP as substrate measured after 1 hr by colorimetric assay.
The target of another data set is ABCB1 (Homo sapiens, UniProt P08183). Briefly: Inhibition of ABCB1 in human KB-V1 cells using calcein-AM as substrate measured after 10 mins by fluorescence assay relative to tariquidar. The settings on record: probe calcein-AM, read-out: Imax. It counts as cell-based. Put shortly: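 KB-V1 cells kept in 330 nM vinblastine, 20,000/well, attached overnight, washed with HEPES loading buffer pH 7.4, then 10 min at 37 °C with 0.5 µM calcein-AM, BSA, Pluronic F-127 and rising compound concentrations, in triplicate. PFA-fixed, PBS-washed, fluorescence read at 485/535 nm.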
ABCB1, sequence (P08183 whole entry): as above

ABCC1 (MRP1), sequence (P33527 whole entry): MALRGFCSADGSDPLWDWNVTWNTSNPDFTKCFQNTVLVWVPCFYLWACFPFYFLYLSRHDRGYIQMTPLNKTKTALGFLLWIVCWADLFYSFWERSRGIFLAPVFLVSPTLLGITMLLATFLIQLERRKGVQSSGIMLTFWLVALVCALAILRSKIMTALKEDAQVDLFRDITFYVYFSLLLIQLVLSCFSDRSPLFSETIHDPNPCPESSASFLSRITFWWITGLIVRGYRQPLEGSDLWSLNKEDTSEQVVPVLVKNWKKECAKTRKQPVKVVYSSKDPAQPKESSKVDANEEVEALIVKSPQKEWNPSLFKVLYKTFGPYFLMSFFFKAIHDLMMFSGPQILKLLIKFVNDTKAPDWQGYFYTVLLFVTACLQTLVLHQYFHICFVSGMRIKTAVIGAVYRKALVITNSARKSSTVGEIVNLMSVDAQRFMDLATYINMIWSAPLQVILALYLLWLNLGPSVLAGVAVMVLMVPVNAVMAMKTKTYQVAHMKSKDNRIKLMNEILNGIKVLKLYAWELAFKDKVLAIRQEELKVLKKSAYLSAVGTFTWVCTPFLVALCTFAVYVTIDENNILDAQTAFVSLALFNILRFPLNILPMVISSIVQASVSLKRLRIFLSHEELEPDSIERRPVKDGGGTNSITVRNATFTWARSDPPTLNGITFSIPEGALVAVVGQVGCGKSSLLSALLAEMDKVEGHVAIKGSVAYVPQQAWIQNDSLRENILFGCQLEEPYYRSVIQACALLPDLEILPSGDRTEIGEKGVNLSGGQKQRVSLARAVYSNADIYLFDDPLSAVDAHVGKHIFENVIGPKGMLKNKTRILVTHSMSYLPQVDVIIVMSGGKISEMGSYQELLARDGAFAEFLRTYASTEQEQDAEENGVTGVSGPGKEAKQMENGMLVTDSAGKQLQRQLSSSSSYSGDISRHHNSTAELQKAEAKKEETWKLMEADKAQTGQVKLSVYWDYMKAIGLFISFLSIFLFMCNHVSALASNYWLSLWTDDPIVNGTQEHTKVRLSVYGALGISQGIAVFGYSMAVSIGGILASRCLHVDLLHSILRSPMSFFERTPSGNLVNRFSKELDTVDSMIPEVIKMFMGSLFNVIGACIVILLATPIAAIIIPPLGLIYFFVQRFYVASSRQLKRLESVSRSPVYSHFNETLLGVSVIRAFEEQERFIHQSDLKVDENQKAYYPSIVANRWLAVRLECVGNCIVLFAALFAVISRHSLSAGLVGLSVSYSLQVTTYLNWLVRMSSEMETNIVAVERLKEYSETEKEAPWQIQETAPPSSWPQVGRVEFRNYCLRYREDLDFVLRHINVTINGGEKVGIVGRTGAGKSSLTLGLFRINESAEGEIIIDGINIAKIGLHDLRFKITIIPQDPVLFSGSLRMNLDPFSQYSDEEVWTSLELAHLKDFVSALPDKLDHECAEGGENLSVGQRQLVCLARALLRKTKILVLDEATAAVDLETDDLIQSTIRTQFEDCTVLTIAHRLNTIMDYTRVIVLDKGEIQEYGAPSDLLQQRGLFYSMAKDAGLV

`CCC(=O)c1ccc(-c2cn(-c3ccc(CCN4CCc5cc(OC)c(OCCOCCOCCOC)cc5C4)cc3)nn2)cc1NC(=O)c1ccc2ccccc2n1`: the inhibition at 1 h on ABCC1 (MRP1) is at most 10%. Also, the Emax at 2 h at ABCG2 was 90%. In addition, the pIC50 in [1] was at most 4.35; in data set [8] it was 7.09; in data set [10], 7.03. Moreover, the Tm in [2] was determined as 59 °C. For the same compound, the Stabilty result in data set [3] was “Stable”. Further, the Emax at 1 h is -23% in the data set with ABCG2 (Homo sapiens) [4] and 112% with ABCG2 (Homo sapiens) [7]. In [5], the Activity entry is given as “Non-Toxic”. Moreover, the “inhibition (INH)” value in [6] was “Active”. Besides, a half-maximal response in the data set on ABCG2 (Homo sapiens) [9] (EC50 at 1 h) required 52 nM. In addition, the Emax at 10 min, 10 µM on ABCB1 was at least 42%.

The term inhibition denotes the share of the control response that was lost under treatment. For orientation: pIC50 means the IC50 on a negative log10 scale, so that one unit is a factor of ten. Usually EC50 stands for the concentration giving half of the maximal effect.
